From ChEMBL document CHEMBL4602720, “Degradation versus Inhibition: Development of Proteolysis-Targeting Chimeras for Overcoming Statin-Induced Compensatory Upregulation of 3-Hydroxy-3-methylglutaryl Coenzyme A Reductase” (J Med Chem, 2020)
The source made the active and inactive calls. No cut-off for these calls is given here.

Key:
[1] = target: Protein cereblon/3-hydroxy-3-methylglutaryl-coenzyme A reductase (Homo sapiens) (UniProt P04035+Q96SW2); assay: Protac activity at human Flag-tagged CRBN/Myc-tagged HMGCR expressed in HEK293T cells assessed as induction of HMGCR immunoprecipitation 1 uM preincubated for 16 hrs followed by pomalidomide addition addition and measured after 5 hrs by Western blot analysis; type: cell-based; details: HEK-293T
Chain of Protein cereblon/3-hydroxy-3-methylglutaryl-coenzyme A reductase (Homo sapiens) (P04035 whole entry, looked up): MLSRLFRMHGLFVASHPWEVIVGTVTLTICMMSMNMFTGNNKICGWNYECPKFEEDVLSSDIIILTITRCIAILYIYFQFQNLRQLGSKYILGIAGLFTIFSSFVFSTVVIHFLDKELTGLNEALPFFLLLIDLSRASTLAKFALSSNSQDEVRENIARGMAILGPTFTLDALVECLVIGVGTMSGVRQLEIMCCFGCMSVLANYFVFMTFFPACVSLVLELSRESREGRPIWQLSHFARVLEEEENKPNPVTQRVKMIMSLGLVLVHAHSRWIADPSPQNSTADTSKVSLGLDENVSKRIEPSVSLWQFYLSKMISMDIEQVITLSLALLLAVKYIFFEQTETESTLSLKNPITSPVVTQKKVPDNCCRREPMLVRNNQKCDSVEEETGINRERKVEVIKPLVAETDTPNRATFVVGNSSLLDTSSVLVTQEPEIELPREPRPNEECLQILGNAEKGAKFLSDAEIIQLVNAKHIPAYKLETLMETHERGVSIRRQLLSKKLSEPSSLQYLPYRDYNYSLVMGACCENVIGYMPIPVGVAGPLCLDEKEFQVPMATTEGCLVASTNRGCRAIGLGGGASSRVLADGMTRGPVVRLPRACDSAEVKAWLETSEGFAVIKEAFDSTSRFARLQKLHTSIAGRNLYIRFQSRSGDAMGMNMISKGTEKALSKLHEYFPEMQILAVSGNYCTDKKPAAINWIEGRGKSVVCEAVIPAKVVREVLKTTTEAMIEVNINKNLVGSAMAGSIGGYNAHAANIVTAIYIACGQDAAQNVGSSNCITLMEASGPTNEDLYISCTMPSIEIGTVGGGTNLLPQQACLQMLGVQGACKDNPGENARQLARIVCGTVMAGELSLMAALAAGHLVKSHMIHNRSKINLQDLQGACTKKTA
Chain of Protein cereblon/3-hydroxy-3-methylglutaryl-coenzyme A reductase (Homo sapiens) (Q96SW2 whole entry, looked up): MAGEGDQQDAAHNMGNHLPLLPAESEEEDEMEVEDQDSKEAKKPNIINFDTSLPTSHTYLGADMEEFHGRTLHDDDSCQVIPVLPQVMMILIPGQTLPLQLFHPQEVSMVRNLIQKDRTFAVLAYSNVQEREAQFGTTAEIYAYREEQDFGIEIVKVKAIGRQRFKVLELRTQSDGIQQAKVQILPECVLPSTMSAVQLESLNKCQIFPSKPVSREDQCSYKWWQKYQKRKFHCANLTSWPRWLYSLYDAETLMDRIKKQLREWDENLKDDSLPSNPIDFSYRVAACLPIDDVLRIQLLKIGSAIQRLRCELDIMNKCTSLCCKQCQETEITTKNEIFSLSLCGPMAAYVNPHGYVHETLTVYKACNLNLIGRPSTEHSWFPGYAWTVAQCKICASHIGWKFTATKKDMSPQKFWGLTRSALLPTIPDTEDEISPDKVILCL

[2] = target: T1, Protein cereblon/3-hydroxy-3-methylglutaryl-coenzyme A reductase (Cricetulus griseus) (UniProt P00347+G3H338); assay: Protac activity at CRBN/HMGCR in Insig-1/Insig-2 deficient Chinese hamster SRD15 cells assessed as HMGCR level at 1 uM after 16 hrs in presence of 1 uM P22A-Et by immunoblotting analysis (reference value: 1)
[3] = target: T1, Protein cereblon/3-hydroxy-3-methylglutaryl-coenzyme A reductase (Cricetulus griseus); assay: Protac activity at CRBN/HMGCR in Insig-1/Insig-2 deficient Chinese hamster SRD15 cells assessed as HMGCR level at 1 uM after 16 hrs in presence of 0.3 uM atorvastatin by immunoblotting analysis (reference value: 1)
Target sequence in this assay (G3H338 1-445 partner): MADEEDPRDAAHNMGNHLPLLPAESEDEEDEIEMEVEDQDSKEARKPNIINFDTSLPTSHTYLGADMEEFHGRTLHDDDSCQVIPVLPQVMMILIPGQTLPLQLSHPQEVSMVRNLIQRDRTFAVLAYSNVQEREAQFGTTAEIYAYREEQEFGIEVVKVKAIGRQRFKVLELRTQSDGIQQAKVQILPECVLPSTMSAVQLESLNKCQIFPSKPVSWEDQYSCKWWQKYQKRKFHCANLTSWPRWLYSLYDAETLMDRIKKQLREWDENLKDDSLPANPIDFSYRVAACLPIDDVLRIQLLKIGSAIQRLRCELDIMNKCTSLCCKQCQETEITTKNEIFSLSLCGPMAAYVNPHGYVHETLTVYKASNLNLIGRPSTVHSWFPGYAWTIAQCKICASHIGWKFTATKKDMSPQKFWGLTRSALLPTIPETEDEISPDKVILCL
Target sequence in this assay (P00347 whole entry): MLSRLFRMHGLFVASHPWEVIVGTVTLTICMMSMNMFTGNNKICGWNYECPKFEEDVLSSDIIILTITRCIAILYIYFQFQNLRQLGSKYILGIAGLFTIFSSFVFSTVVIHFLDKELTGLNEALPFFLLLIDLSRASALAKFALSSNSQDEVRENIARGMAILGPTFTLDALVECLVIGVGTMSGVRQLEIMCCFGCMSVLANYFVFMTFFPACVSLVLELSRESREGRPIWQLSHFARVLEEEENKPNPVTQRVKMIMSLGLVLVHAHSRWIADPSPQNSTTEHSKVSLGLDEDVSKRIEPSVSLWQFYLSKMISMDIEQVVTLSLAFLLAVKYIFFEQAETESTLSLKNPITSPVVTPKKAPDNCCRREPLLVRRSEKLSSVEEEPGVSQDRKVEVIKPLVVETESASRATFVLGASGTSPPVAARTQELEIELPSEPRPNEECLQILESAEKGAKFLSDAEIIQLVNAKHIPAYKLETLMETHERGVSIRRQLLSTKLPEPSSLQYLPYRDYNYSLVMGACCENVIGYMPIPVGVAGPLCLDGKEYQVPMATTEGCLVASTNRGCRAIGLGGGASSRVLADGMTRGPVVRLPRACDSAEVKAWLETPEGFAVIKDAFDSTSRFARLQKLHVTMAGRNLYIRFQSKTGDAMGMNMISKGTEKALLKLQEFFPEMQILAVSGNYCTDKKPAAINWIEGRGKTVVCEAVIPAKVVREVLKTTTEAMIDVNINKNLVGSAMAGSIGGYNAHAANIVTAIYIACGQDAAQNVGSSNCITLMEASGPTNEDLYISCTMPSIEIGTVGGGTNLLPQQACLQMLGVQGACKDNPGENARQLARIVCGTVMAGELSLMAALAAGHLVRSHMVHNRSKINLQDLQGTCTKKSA

[4] = target: T1, Protein cereblon/3-hydroxy-3-methylglutaryl-coenzyme A reductase (Cricetulus griseus); assay: Protac activity at CRBN/HMGCR in Insig-1/Insig-2 deficient Chinese hamster SRD15 cells assessed as HMGCR level at 0.1 uM after 16 hrs by immunoblotting analysis (reference value: 1)
Procedure, shortened: (§1)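 Dose-response in SRD15 cells in Medium A with 5% FBS, 16 h treatment, DMSO final 0.1% or lower. RIPA lysates immunoblotted for HMGCR. HMGCR densitometry normalized to actin, with the DMSO group set to 1. Three repeats. DC50 is taken from a dose-response fit of the semi-quantitative blots, mean of 3 independent experiments.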
Target sequence in this assay (G3H338 1-445 partner): as the sequence (G3H338 1-445 partner) above
Target sequence in this assay (P00347 whole entry): as the sequence (P00347 whole entry) above

[5] = target: T2, Sterol regulatory element-binding protein 2 (Mus musculus) (UniProt Q3U1N2); assay: Activation of SREBP2 pathway in mouse primary hepatocytes assessed as increase in HMGCR mRNA expression at 0.3 to 1 uM afer 16 hrs by quantitative real-time PCR analysis; type: cell-based
T2 sequence (whole entry): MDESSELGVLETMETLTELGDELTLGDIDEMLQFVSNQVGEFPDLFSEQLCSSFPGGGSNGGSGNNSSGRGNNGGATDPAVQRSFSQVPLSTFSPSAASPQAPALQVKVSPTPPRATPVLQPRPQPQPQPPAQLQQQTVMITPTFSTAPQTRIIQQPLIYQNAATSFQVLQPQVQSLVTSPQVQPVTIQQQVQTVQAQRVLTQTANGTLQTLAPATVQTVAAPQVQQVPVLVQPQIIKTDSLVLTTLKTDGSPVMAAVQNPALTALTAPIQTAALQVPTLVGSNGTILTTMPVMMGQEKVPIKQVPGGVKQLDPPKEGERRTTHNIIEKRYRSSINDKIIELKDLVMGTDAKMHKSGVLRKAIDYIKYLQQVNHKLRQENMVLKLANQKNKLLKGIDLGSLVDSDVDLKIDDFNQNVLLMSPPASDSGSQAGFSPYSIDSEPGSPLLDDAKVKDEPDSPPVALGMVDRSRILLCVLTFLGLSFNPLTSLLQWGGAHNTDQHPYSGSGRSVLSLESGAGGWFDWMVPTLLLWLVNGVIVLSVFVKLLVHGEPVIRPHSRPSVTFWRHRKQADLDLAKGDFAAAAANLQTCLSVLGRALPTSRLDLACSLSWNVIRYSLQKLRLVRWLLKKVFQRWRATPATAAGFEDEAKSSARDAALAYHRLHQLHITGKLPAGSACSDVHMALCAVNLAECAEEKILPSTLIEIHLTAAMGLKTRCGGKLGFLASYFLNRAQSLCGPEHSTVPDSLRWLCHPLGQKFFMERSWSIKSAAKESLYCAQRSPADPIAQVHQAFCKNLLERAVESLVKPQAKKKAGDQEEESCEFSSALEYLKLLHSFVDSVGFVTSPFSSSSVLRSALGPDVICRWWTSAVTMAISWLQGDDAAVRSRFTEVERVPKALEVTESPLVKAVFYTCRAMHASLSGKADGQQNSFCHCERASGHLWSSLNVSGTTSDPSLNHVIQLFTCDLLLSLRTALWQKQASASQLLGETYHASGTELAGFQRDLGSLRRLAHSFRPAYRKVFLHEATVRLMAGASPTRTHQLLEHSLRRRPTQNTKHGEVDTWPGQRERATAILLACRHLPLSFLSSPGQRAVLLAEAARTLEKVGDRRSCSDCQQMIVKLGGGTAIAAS

[6] = system: Huh-7; assay: Effect on total neutral lipid in human HuH7 cells assessed change in lipid droplet count at 1 uM after 16 hrs by Oil Red O staining based method; type: ADME, cell-based; details: huh-7, 16 h
Procedure, shortened: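 Huh7 cells on glass coverslips, treated, fixed in 4% paraformaldehyde in PBS 30 min at room temperature, stained 15 min with 0.5% (w/v) Oil Red O in propylene glycol, washed in water; lipid droplets examined relative to DMSO.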

[7] = target: T1, Protein cereblon/3-hydroxy-3-methylglutaryl-coenzyme A reductase (Cricetulus griseus); assay: Protac activity at CRBN/HMGCR in Insig-1/Insig-2 deficient Chinese hamster SRD15 cells assessed as HMGCR level at 1 uM after 16 hrs by immunoblotting analysis (reference value: 1); procedure, shortened: as §1
Target sequence in this assay (G3H338 1-445 partner): as the sequence (G3H338 1-445 partner) above
Target sequence in this assay (P00347 whole entry): as the sequence (P00347 whole entry) above

[8] = target: T1, Protein cereblon/3-hydroxy-3-methylglutaryl-coenzyme A reductase (Cricetulus griseus); assay: Protac activity at CRBN/HMGCR in Insig-1/Insig-2 deficient Chinese hamster SRD15 cells assessed as HMGCR level at 1 uM after 16 hrs by immunoblotting analysis relative to control; procedure, shortened: as §1
Target sequence in this assay (G3H338 1-445 partner): as the sequence (G3H338 1-445 partner) above
Target sequence in this assay (P00347 whole entry): as the sequence (P00347 whole entry) above

[9] = target: T2, Sterol regulatory element-binding protein 2 (Mus musculus); assay: Activation of SREBP2 pathway in mouse primary hepatocytes assessed as increase in LDLR mRNA expression at 0.3 to 1 uM afer 16 hrs by quantitative real-time PCR analysis; type: cell-based
[10] = target: T1, Protein cereblon/3-hydroxy-3-methylglutaryl-coenzyme A reductase (Cricetulus griseus); assay: Protac activity at CRBN/HMGCR in 5'-GCAAGGCAGUGUAUAUUAU-3' siRNA transfected in Insig-1/Insig-2 deficient Chinese hamster SRD15 cells assessed as induction of HMGCR degradation at 1 uM after 16 hrs by immunoblotting analysis
Procedure, shortened: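 SRD15 cells (Insig-1/Insig-2-deficient CHO-7) in Medium A with 5% FBS at 37 °C, 5% CO2; transfected with negative-control or Crbn-targeting siRNA duplexes for 48 h, then given 1 μM degrader for 16 h. HMGCR by SDS-PAGE immunoblot of RIPA lysates. Knockdown efficiency checked by qRT-PCR against hamster GAPDH, comparative CT method. n = 3 independent experiments.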

[11] = target: T1, Protein cereblon/3-hydroxy-3-methylglutaryl-coenzyme A reductase (Cricetulus griseus); assay: Protac activity at CRBN/HMGCR in Insig-1/Insig-2 deficient Chinese hamster SRD15 cells assessed as HMGCR level at 0.03 uM after 16 hrs by immunoblotting analysis (reference value: 1); procedure, shortened: as §1

Compound: CC(C)c1c(C(=O)Nc2ccccc2)c(-c2cccc(OCCCc3cn(CCOCCOCCOCCOCCNc4cccc5c4C(=O)N(C4CCC(=O)NC4=O)C5=O)nn3)c2)c(-c2ccc(F)cc2)n1CC[C@@H](O)C[C@@H](O)CC(=O)O (stereo partly specified)
- Activity [1]: inactive
- fold change (FC) [2]: 1.1
- fold change (FC) [3]: 1
- fold change (FC) [4]: 0.6
- Activity [5]: Active
- Activity [6]: Non-Toxic
- fold change (FC) [7]: 0.3 to 0.6
- Activity [8]: 50%
- Activity [9]: Active
- Activity [10]: inactive
- fold change (FC) [11]: 0.6
